Results as given in PMC6839450 (ACS chemical biology, 2015).

How the values were obtained:
Test in all cases: Cell viability
Conditions in all cases: Ac-peptide, up to 20 μM, 24 h, CellTiter-Glo
wild-type MEFs = assay type: cell-based, mouse
Outline: (§1)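 Cells in OptiMEM with penicillin/streptomycin: MEFs (wild-type or Bax−/−Bak−/−) at 2.5 × 10^3 per well, adhered overnight and washed; OCI-AML3 at 1 × 10^4 per well. Serial dilutions of peptide from a 10 mM DMSO stock, or vehicle, were applied for 2 h at 37 °C serum-free, then FBS was added to 10%. CellTiter-Glo luminescence was read 24 h post-treatment.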

Bax−/−Bak−/− (DKO) MEFs = assay type: cell-based, mouse
Outline: as §1

OCI-AML3 cells = assay type: cell-based
Outline: as §1

BIM BH3_2: unmodified BIM BH3 domain peptide, amino acids 145–164; N-terminal cap depends on the assay
no effect: Effect on viability of wild-type MEFs (in words) (wild-type MEFs) | Effect on viability of Bax−/−Bak−/− (DKO) MEFs (in words) (Bax−/−Bak−/− (DKO) MEFs) | Effect on viability of OCI-AML3 cells (in words) (OCI-AML3 cells)
